# Data: ChEMBL document CHEMBL2424522, “Demonic axe-like conjugated alkynes in combating microbes” (2013)
# What was measured:
# Type in all cases: functional
# Saccharomyces cerevisiae [1] = experiment: Antifungal activity against Saccharomyces cerevisiae MTCC 36 at 50 ug/ml after 48 hrs by agar well diffusion method; conditions: MTCC 36, 48 h, read-out: IZ
# In short: (§1)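 Test samples and DMSO controls incubated at 27 °C for 48 h. Inhibition zone diameter measured in mm. Three to four replicates per treatment.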
# Candida albicans [2] = experiment: Antifungal activity against Candida albicans MTCC 227 at 50 ug/ml after 48 hrs by agar well diffusion method; conditions: MTCC 227, 48 h, read-out: IZ; in short: as §1
# Diutina rugosa [3] = experiment: Antifungal activity against Candida rugosa NCIM 3462 at 50 ug/ml after 48 hrs by agar well diffusion method; conditions: NCIM 3462, 48 h, read-out: IZ; in short: as §1
# Aspergillus niger [4] = experiment: Antifungal activity against Aspergillus niger MTCC 344 at 50 ug/ml after 48 hrs by agar well diffusion method; conditions: MTCC 344, 48 h, read-out: IZ; in short: as §1
# Aspergillus flavus [5] = experiment: Antifungal activity against Aspergillus flavus MTCC 277 at 50 ug/ml after 48 hrs by agar well diffusion method; conditions: MTCC 277, 48 h, read-out: IZ; in short: as §1
# Escherichia coli = experiment: Antibacterial activity against Escherichia coli MTCC 443 by broth dilution method
# In short: (§2)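 Broth dilution per NCCL standards; all phosphorus ylides and conjugated alkynes tested in vitro.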
# Aspergillus niger [6] = experiment: Antifungal activity against Aspergillus niger MTCC 344 at 100 ug/ml after 48 hrs by agar well diffusion method; conditions: MTCC 344, 48 h, read-out: IZ; in short: as §1
# Klebsiella pneumoniae = experiment: Antibacterial activity against Klebsiella pneumoniae MTCC 618 by broth dilution method; in short: as §2
# Pseudomonas aeruginosa = experiment: Antibacterial activity against Pseudomonas aeruginosa MTCC 741 by broth dilution method; in short: as §2
# [7] = tested on: Staphylococcus epidermidis; experiment: Antibacterial activity against Staphylococcus epidermidis MTCC 435 by broth dilution method; in short: as §2
# Bacillus subtilis = experiment: Antibacterial activity against Bacillus subtilis MTCC 441 by broth dilution method; in short: as §2
# Aspergillus flavus [8] = experiment: Antifungal activity against Aspergillus flavus MTCC 277 at 100 ug/ml after 48 hrs by agar well diffusion method; conditions: MTCC 277, 48 h, read-out: IZ; in short: as §1
# Saccharomyces cerevisiae [9] = experiment: Antifungal activity against Saccharomyces cerevisiae MTCC 36 at 100 ug/ml after 48 hrs by agar well diffusion method; conditions: MTCC 36, 48 h, read-out: IZ; in short: as §1
# Candida albicans [10] = experiment: Antifungal activity against Candida albicans MTCC 227 at 100 ug/ml after 48 hrs by agar well diffusion method; conditions: MTCC 227, 48 h, read-out: IZ; in short: as §1
# Staphylococcus aureus = experiment: Antibacterial activity against Staphylococcus aureus MTCC 96 by broth dilution method; in short: as §2
# Diutina rugosa [11] = experiment: Antifungal activity against Candida rugosa NCIM 3462 at 100 ug/ml after 48 hrs by agar well diffusion method; conditions: NCIM 3462, 48 h, read-out: IZ; in short: as §1
smiles,measurement,setting,value
C[C@@H]1[C@H](O)[C@@H](C)/C=C/C=C/C=C/C=C/C=C/C=C/C=C/[C@H](O[C@@H]2O[C@H](C)[C@@H](O)[C@H](N)[C@@H]2O)C[C@@H]2O[C@](O)(C[C@@H](O)C[C@@H](O)[C@H](O)CC[C@@H](O)C[C@@H](O)CC(=O)O[C@H]1C)C[C@H](O)[C@H]2C(=O)O [AMPHOTERICIN B],zone of inhibition at 50 µg/mL,Saccharomyces cerevisiae [1],22 mm
same,zone of inhibition at 50 µg/mL,Candida albicans [2],23.5 mm
same,zone of inhibition at 50 µg/mL,Diutina rugosa [3],21 mm
same,zone of inhibition at 50 µg/mL,Aspergillus niger [4],25 mm
same,zone of inhibition at 50 µg/mL,Aspergillus flavus [5],25 mm
CCOC(=O)C(C(=O)c1ccco1)=P(c1ccccc1)(c1ccccc1)c1ccccc1,MIC,Escherichia coli,> 150 µg/mL
same,zone of inhibition at 100 µg/mL,Aspergillus niger [6],0 mm
same,MIC,Klebsiella pneumoniae,> 150 µg/mL
same,MIC,Pseudomonas aeruginosa,> 150 µg/mL
same,MIC,[7],> 150 µg/mL
same,MIC,Bacillus subtilis,> 150 µg/mL
same,zone of inhibition at 100 µg/mL,Aspergillus flavus [8],0 mm
same,zone of inhibition at 100 µg/mL,Saccharomyces cerevisiae [9],0 mm
same,zone of inhibition at 100 µg/mL,Candida albicans [10],0 mm
same,MIC,Staphylococcus aureus,> 150 µg/mL
same,zone of inhibition at 100 µg/mL,Diutina rugosa [11],0 mm
CCOC(=O)C(C(=O)c1ccccc1C)=P(c1ccccc1)(c1ccccc1)c1ccccc1,MIC,Escherichia coli,> 150 µg/mL
same,zone of inhibition at 100 µg/mL,Aspergillus niger [6],0 mm
same,MIC,Klebsiella pneumoniae,> 150 µg/mL
same,MIC,Pseudomonas aeruginosa,> 150 µg/mL
same,MIC,[7],> 150 µg/mL
same,MIC,Bacillus subtilis,> 150 µg/mL
same,zone of inhibition at 100 µg/mL,Aspergillus flavus [8],0 mm
same,zone of inhibition at 100 µg/mL,Saccharomyces cerevisiae [9],0 mm
same,zone of inhibition at 100 µg/mL,Candida albicans [10],0 mm
same,MIC,Staphylococcus aureus,> 150 µg/mL
same,zone of inhibition at 100 µg/mL,Diutina rugosa [11],0 mm
CCOC(=O)C(C(=O)C(C)(C)C)=P(c1ccccc1)(c1ccccc1)c1ccccc1,MIC,Escherichia coli,> 150 µg/mL
same,zone of inhibition at 100 µg/mL,Aspergillus niger [6],0 mm
same,MIC,Klebsiella pneumoniae,> 150 µg/mL
same,MIC,Pseudomonas aeruginosa,> 150 µg/mL
same,MIC,[7],> 150 µg/mL
same,MIC,Bacillus subtilis,> 150 µg/mL
same,zone of inhibition at 100 µg/mL,Aspergillus flavus [8],0 mm
same,zone of inhibition at 100 µg/mL,Saccharomyces cerevisiae [9],0 mm
same,zone of inhibition at 100 µg/mL,Candida albicans [10],0 mm
same,MIC,Staphylococcus aureus,> 150 µg/mL
same,zone of inhibition at 100 µg/mL,Diutina rugosa [11],0 mm
CC(C)OC(=O)C(C(=O)c1ccco1)=P(c1ccccc1)(c1ccccc1)c1ccccc1,MIC,Escherichia coli,> 150 µg/mL
same,zone of inhibition at 100 µg/mL,Aspergillus niger [6],0 mm
same,MIC,Klebsiella pneumoniae,> 150 µg/mL
same,MIC,Pseudomonas aeruginosa,> 150 µg/mL
same,MIC,[7],> 150 µg/mL
same,MIC,Bacillus subtilis,> 150 µg/mL
same,zone of inhibition at 100 µg/mL,Aspergillus flavus [8],0 mm
same,zone of inhibition at 100 µg/mL,Saccharomyces cerevisiae [9],0 mm
same,zone of inhibition at 100 µg/mL,Candida albicans [10],0 mm
same,MIC,Staphylococcus aureus,> 150 µg/mL
same,zone of inhibition at 100 µg/mL,Diutina rugosa [11],0 mm
N#CC(C(=O)c1cc(F)c(Cl)nc1Cl)=P(c1ccccc1)(c1ccccc1)c1ccccc1,MIC,Escherichia coli,> 150 µg/mL
same,zone of inhibition at 100 µg/mL,Aspergillus niger [6],0 mm
same,MIC,Klebsiella pneumoniae,> 150 µg/mL
same,MIC,Pseudomonas aeruginosa,> 150 µg/mL
same,MIC,[7],> 150 µg/mL
same,MIC,Bacillus subtilis,> 150 µg/mL
same,zone of inhibition at 100 µg/mL,Aspergillus flavus [8],0 mm
same,zone of inhibition at 100 µg/mL,Saccharomyces cerevisiae [9],0 mm
same,zone of inhibition at 100 µg/mL,Candida albicans [10],0 mm
same,MIC,Staphylococcus aureus,> 150 µg/mL
same,zone of inhibition at 100 µg/mL,Diutina rugosa [11],0 mm
CC(C)OC(=O)C(C(=O)c1ccc(Cl)nc1)=P(c1ccccc1)(c1ccccc1)c1ccccc1,MIC,Escherichia coli,> 150 µg/mL
same,zone of inhibition at 100 µg/mL,Aspergillus niger [6],0 mm
same,MIC,Klebsiella pneumoniae,> 150 µg/mL
same,MIC,Pseudomonas aeruginosa,> 150 µg/mL
same,MIC,[7],> 150 µg/mL
same,MIC,Bacillus subtilis,> 150 µg/mL
same,zone of inhibition at 100 µg/mL,Aspergillus flavus [8],0 mm
same,zone of inhibition at 100 µg/mL,Saccharomyces cerevisiae [9],0 mm
same,zone of inhibition at 100 µg/mL,Candida albicans [10],0 mm
same,MIC,Staphylococcus aureus,> 150 µg/mL
same,zone of inhibition at 100 µg/mL,Diutina rugosa [11],0 mm
N#CC(C(=O)c1ccc(Cl)nc1)=P(c1ccccc1)(c1ccccc1)c1ccccc1,MIC,Escherichia coli,> 150 µg/mL
same,zone of inhibition at 100 µg/mL,Aspergillus niger [6],0 mm
same,MIC,Klebsiella pneumoniae,> 150 µg/mL
same,MIC,Pseudomonas aeruginosa,> 150 µg/mL
same,MIC,[7],> 150 µg/mL
same,MIC,Bacillus subtilis,> 150 µg/mL
same,zone of inhibition at 100 µg/mL,Aspergillus flavus [8],0 mm
same,zone of inhibition at 100 µg/mL,Saccharomyces cerevisiae [9],0 mm
same,zone of inhibition at 100 µg/mL,Candida albicans [10],0 mm
same,MIC,Staphylococcus aureus,> 150 µg/mL
same,zone of inhibition at 100 µg/mL,Diutina rugosa [11],0 mm
CC(C)OC(=O)C(C(=O)C(C)(C)C)=P(c1ccccc1)(c1ccccc1)c1ccccc1,MIC,Escherichia coli,> 150 µg/mL
same,zone of inhibition at 100 µg/mL,Aspergillus niger [6],0 mm
same,MIC,Klebsiella pneumoniae,> 150 µg/mL
same,MIC,Pseudomonas aeruginosa,> 150 µg/mL
same,MIC,[7],> 150 µg/mL
same,MIC,Bacillus subtilis,> 150 µg/mL
same,zone of inhibition at 100 µg/mL,Aspergillus flavus [8],0 mm
same,zone of inhibition at 100 µg/mL,Saccharomyces cerevisiae [9],0 mm
same,zone of inhibition at 100 µg/mL,Candida albicans [10],0 mm
same,MIC,Staphylococcus aureus,> 150 µg/mL
same,zone of inhibition at 100 µg/mL,Diutina rugosa [11],0 mm
CC1(C)S[C@@H]2[C@H](NC(=O)Cc3ccccc3)C(=O)N2[C@H]1C(=O)O [PENICILLIN G],MIC,Escherichia coli,12.5 µg/mL
same,MIC,Klebsiella pneumoniae,6.25 µg/mL
same,MIC,Pseudomonas aeruginosa,12.5 µg/mL
same,MIC,[7],3.12 µg/mL
same,MIC,Bacillus subtilis,1.56 µg/mL
same,MIC,Staphylococcus aureus,1.56 µg/mL
CC(C)(C)C(=O)C(C#N)=P(c1ccccc1)(c1ccccc1)c1ccccc1,MIC,Escherichia coli,> 150 µg/mL
same,zone of inhibition at 100 µg/mL,Aspergillus niger [6],0 mm
same,MIC,Klebsiella pneumoniae,> 150 µg/mL
same,MIC,Pseudomonas aeruginosa,> 150 µg/mL
same,MIC,[7],> 150 µg/mL
same,MIC,Bacillus subtilis,> 150 µg/mL
same,zone of inhibition at 100 µg/mL,Aspergillus flavus [8],0 mm
same,zone of inhibition at 100 µg/mL,Saccharomyces cerevisiae [9],0 mm
same,zone of inhibition at 100 µg/mL,Candida albicans [10],0 mm
same,MIC,Staphylococcus aureus,> 150 µg/mL
same,zone of inhibition at 100 µg/mL,Diutina rugosa [11],0 mm
